From publication PMC8385540 (Journal of natural products, 2013)
pIC50: −log10 of the molar value.

Columns and labels:
[1] = molecular target: human cannabinoid CB2 receptor (Homo sapiens, UniProt P34972); assay: Plate-based assay, inhibition of CB2 receptor internalization; assay type: cell-based
In short: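 CHO cells stably expressing human CB2, seeded at 2.0 × 10^5 cells/mL in 96-well plates, grown 24 h in DMEM/F12 with 10% FBS. Preincubated 1 h with twofold serial dilutions of test compound (top 10 μM; DMSO <0.1% final), then 1 h with 2 nM [3H]-CP 55,940. Washed, NaOH-lysed, scintillation counted, and normalized to no-compound uptake. IC50 from sigmoid nonlinear fit, means ± SE (n = 6). JD5037 as positive control.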

[2] = molecular target: human cannabinoid CB1 receptor (Homo sapiens, UniProt P21554); assay: Plate-based assay, inhibition of CB1 receptor internalization; assay type: cell-based
human cannabinoid CB1 receptor, sequence (P21554 whole entry): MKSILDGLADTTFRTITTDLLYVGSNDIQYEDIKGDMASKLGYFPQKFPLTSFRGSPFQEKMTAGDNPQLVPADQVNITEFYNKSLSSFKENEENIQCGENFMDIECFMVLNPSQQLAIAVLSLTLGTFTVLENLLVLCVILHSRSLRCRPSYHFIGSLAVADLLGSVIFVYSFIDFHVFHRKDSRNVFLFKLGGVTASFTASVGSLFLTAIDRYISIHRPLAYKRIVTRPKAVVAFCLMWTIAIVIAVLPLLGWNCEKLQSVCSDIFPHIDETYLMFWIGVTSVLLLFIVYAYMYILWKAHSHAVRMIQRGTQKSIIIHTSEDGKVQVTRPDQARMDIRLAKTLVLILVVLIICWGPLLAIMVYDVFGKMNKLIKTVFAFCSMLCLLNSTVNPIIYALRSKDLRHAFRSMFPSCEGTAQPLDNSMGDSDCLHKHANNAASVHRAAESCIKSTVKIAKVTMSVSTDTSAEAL

HRH4 = HRH4 (Homo sapiens, UniProt Q9H3N8); assay: DiscoveRX gpcrMAX panel, agonist/antagonist; assay type: cell-based; conditions: HRH4, antagonist mode; negative inhibition may indicate agonist or PAM activity
HRH4, sequence (Q9H3N8 whole entry): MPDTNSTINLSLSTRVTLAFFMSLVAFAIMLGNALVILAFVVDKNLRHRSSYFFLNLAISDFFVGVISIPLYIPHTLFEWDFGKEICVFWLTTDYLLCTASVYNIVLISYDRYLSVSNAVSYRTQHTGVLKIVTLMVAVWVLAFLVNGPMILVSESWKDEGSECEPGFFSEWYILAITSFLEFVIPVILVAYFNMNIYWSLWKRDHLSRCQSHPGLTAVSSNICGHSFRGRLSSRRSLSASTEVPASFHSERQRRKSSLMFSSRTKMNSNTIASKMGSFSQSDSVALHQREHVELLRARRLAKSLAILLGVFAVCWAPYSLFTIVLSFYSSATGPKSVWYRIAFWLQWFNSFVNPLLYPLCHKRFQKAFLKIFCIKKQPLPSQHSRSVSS

RXFP3 = molecular target: T1, RXFP3 (Homo sapiens, UniProt Q9NSD7); assay: DiscoveRX gpcrMAX panel, agonist/antagonist; assay type: cell-based; conditions: RXFP3, antagonist mode; negative inhibition may indicate agonist or PAM activity
T1 sequence (Q9NSD7 1-469): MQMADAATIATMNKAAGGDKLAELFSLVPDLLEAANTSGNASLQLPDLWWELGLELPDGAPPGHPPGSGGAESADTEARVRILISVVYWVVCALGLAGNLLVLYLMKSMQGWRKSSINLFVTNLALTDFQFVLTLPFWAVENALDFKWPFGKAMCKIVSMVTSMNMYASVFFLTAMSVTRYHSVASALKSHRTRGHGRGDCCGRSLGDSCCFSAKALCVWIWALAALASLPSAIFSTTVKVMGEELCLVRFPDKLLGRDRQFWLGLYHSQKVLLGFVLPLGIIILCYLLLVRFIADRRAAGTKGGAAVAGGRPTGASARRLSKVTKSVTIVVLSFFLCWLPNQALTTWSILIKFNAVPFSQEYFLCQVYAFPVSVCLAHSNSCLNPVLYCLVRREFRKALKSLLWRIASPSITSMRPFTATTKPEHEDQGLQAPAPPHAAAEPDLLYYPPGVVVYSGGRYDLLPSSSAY

FSH receptor = conditions: previously reported; cited from earlier work

human cannabinoid CB2 receptor, sequence (P34972 whole entry): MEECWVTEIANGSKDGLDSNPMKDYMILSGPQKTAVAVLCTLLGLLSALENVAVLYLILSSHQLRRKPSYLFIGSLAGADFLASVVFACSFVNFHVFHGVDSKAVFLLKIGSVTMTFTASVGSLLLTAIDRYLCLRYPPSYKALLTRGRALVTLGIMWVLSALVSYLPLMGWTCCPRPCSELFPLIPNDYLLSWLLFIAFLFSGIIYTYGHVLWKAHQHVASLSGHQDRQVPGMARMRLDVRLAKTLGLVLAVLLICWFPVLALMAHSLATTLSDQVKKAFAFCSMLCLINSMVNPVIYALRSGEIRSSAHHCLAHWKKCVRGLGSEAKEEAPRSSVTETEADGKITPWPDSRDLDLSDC

In the case of `C/C=C/C=C/C=C\CC/C=C/C(=O)NCC(C)(C)O` [Compound 2, hydroXy-α-sanshool], the “fold increase in activity against the CB2 receptor, 2 vs 3” value ([1]; cis configuration at C-6 of 2 compared with 3) was 2 fold.
For `C/C=C/C=C/C=C\CC/C=C/C=C/C(=O)NCC(C)(C)O` [Compound 4, hydroXy-γ-sanshool], the “fold more potent for CB1, 4 vs 5” value ([2]; C-8 cis-isomer 4 compared with 5) was 10 fold.
In the case of `CC/C=C/C/C=C\CC/C=C/C=C/C(=O)NCC(C)(C)O` [Compound 6, isobungeanool], the “antagonism of the CB2 receptor (in words)” value [1] was “weak antagonists”.
With `C/C=C/C=C/C=C/CC/C=C/C=C/C(=O)NCC(C)C` [Compound 7, (2E,4E,8E,10E,12E)-N-isobutyl-2,4,8,10,12-tetradecapentaenamide] the “% inhibition” value (HRH4) was −54%, the “antagonistic properties against the CB1 receptor (in words)” value [2] was “strong antagonistic properties” and the “antagonism of the CB2 receptor (in words)” value [1] was “weak antagonists”. For the same compound, the “% inhibition” value (RXFP3) was −81%.
Work on `CCCCCCCCC/C=C/C=C/C(=O)NCC(C)(C)O` [Compound 8, tetrahydrobungeanool] yielded a pIC50 [1] of 8.74.
With `CC(C)[C@H](N=C(NS(=O)(=O)c1ccc(Cl)cc1)N1C[C@H](c2ccccc2)C(c2ccc(Cl)cc2)=N1)C(N)=O` [JD5037, reference compound] the “IC50 of positive control, CB1 (in words)” value ([2]; positive control) was “within the expected range” and the “IC50 of positive control, CB2 (in words)” value ([1]; positive control) was “within the expected range”.
In the case of `CCCCCc1cc(O)c2c(c1)OC(C)(C)[C@@H]1CCC(C)=C[C@@H]21` [Δ^9-tetrahydrocannabinol], the “inhibition of the FSH receptor (in words)” value (FSH receptor) is given as “specific inhibition”.
